Series [1] concerns Leishmania donovani. The series is described as follows: Antileishmanial activity against axenic Leishmania donovani amastigotes at 15 uM by Alamar Blue assay. The class given is functional. A digest of the protocol: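 L. donovani axenic amastigotes (5.0 × 10^5 cells/ml) were added to an equal volume of compound made up at twice the final concentration in complete amastigote medium with 1% DMSO, giving a 15 µM single-concentration screen. Plates were incubated 24 h at 37 °C in 5% CO2, then alamarBlue was added for 24 h more. Fluorescence was read at ex 544 nm, em 590 nm. Medium ± DMSO served as 0% inhibition, with triplicate wells.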
On the technique in general: Resazurin is reduced to fluorescent resorufin, in cell work by metabolically active cells.

In series [2] the test system is Leishmania donovani. Put plainly: Antileishmanial activity against axenic Leishmania donovani amastigotes by Alamar Blue assay. The class given is functional, organism-based. A digest of the protocol:
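Dose-response GI50 (50% growth inhibition) was run on axenic L. donovani amastigotes (5.0 × 10^5 cells/ml) mixed 1:1 with compound at twice the final concentration in amastigote medium with 1% DMSO. Incubation was 24 h at 37 °C in 5% CO2, plus 24 h with alamarBlue, then fluorescence at 544/590 nm. Medium ± DMSO was taken as 0% inhibition. Triplicate wells were used, with duplicate or single experiments ± standard error.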

The subject of a further series is THP-1. The series is described as follows: Cytotoxicity against human THP1 cells at 1 uM after 48 hrs by Alamar Blue assay. The conditions noted are these: thp-1, 48 h. The series is classed as cell-based. The essentials: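 THP-1 macrophages in complete RPMI-1640 (8 × 10^5 cells/ml) were added to an equal volume of compound, stated as 2 µM in complete medium with 1% DMSO. Triplicate wells were incubated 48 h at 37 °C in 5% CO2. AlamarBlue was then added for 3 h and fluorescence was read. Medium with and without DMSO served as 0% inhibition controls.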

Series [3] has as its system Leishmania donovani. Put plainly: Antileishmanial activity against axenic Leishmania donovani amastigotes at 1 uM by Alamar Blue assay. The series is classed as functional.

Bounds are passed on as bounds.

For `COc1ccc(C(=O)/C=C/c2cccc3ccccc23)cc1`, the inhibition (commonly the drop in the measured response relative to a control, in per cent) at 15 µM with Leishmania donovani [1] was found to be 51%. For the same compound, the IC50 (in general, the concentration that inhibits the measured activity by half) with Leishmania donovani [2] (in the assay text read “by tetrazolium dye-based assay” for “by Alamar Blue assay”) is > 200 µM.
For the compound `O=C(/C=C/c1ccc(NC(=O)c2ccccc2)cc1)c1ccc(Cl)cc1`, the inhibition at 15 µM in the series with Leishmania donovani [1] is 59.8%.
On to `O=C(Nc1ccc(/C=C/C(=O)c2cccs2)cc1)c1ccccc1`, for which, in the series with Leishmania donovani [1], the inhibition at 15 µM worked out at 95.3%. Further, it took 5.5 µM to inhibit growth in the series with Leishmania donovani [2] by half (GI50). This compound also showed an Activity with THP-1 of 6%.
On to `O=C(Nc1ccc(/C=C/C(=O)c2ccco2)cc1)c1ccccc1`, for which at 15 µM the inhibition with Leishmania donovani [1] was 92.4%. It took 6 µM to inhibit growth with Leishmania donovani [2] by half (GI50). Besides, the Activity in the series with THP-1 worked out at 0%.
For `CC(=O)c1ccc(/C=C/C(=O)c2ccccc2)cc1`, 15 µM produced 93.6% inhibition in the series with Leishmania donovani [1]. Besides, in the series with Leishmania donovani [2], the concentration for 50% growth inhibition (GI50) (commonly the concentration at which growth is held to half of that of the control) turned out to be 5.6 µM. The Activity in the series on THP-1 is recorded as 45.7%.
The compound `O=C(/C=C/c1ccc(Oc2ccccc2)nc1)c1ccccc1` yielded an inhibition at 15 µM in the series with Leishmania donovani [1] of 63.7%.
For `COc1ccc(C(=O)/C=C/c2ccc(Oc3ccccc3)nc2)cc1`, the inhibition at 15 µM with Leishmania donovani [1] is 42%.
As to `COc1ccc(C(=O)/C=C/c2ccc(NC(=O)c3ccccc3)cc2)cc1`, the inhibition at 15 µM in the series on Leishmania donovani [1] was found to be 2.1%.
Compound `O=C(/C=C/c1ccc(NC(=O)c2ccccc2)cc1)c1cccnc1` had an inhibition at 15 µM in the series with Leishmania donovani [1] of 98.7%. Also, in the series with Leishmania donovani [2], the GI50 stood at 2.5 µM. The Activity in the series on THP-1 was 0%.
Turning to `O=C(/C=C/c1ccc(NC(=O)c2ccccc2)cc1)c1ccccc1`, the inhibition at 15 µM in the series with Leishmania donovani [1] was 91.6%. For the same compound, in the series on Leishmania donovani [2], the GI50 was determined as 7.6 µM. Moreover, in the series on THP-1, the Activity was determined as 37%.
As for `COc1ccc(C(=O)/C=C/c2ccc(NC(C)=O)cc2)cc1`, testing at 15 µM in the series with Leishmania donovani [1] gave an inhibition of 54.7%.
For the compound `C[C@@H]1[C@H](O)[C@@H](C)/C=C/C=C/C=C/C=C/C=C/C=C/C=C/[C@H](O[C@@H]2O[C@H](C)[C@@H](O)[C@H](N)[C@@H]2O)C[C@@H]2O[C@](O)(C[C@@H](O)C[C@@H](O)[C@H](O)CC[C@@H](O)C[C@@H](O)CC(=O)O[C@H]1C)C[C@H](O)[C@H]2C(=O)O` [AMPHOTERICIN B], 15 µM produced 99% inhibition in the series with Leishmania donovani [1]. The inhibition at 1 µM in the series on Leishmania donovani [3] is > 90%.

Source of the values: ChEMBL document CHEMBL1141523, “A new Heck reaction modification using ketone Mannich bases as enone precursors: parallel synthesis of anti-leishmanial chalcones” (Bioorg Med Chem Lett, 2008).
